Assay results as given in ChEMBL document CHEMBL1143668, “Reversal of P-glycoprotein-mediated multidrug resistance by sipholane triterpenoids” (J Nat Prod, 2007).

Tests used:
Format in all cases: functional, cell-based
[1] = system: KB; test: Cytotoxicity against KB cells expressing MRP1 after 68 hrs by MTT assay; details: Homo sapiens
Method in brief: (§1)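 Human epidermoid carcinoma KB-3-1 (parental) and sublines: KB/MRP1 (MRP1 cDNA-transfected), KB-CV60 (kept in 1 μg/mL cepharanthine + 60 ng/mL vincristine), KB-C2 (kept in 2 μg/mL colchicine). DMEM with 10% bovine serum, 37 °C, 5% CO₂. Seeded at 4×10^4 (KB-3-1), 5×10^4 (KB/MRP1) or 7.5×10^4 cells/mL (KB-CV60, KB-C2). Compound dilution series for 68 h, then MTT 4 h. Formazan dissolved in DMSO, A570. IC50 from survival curves by the Bliss method.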

[2] = Cytotoxicity against KB-C2 cells overexpressing P-gp after 68 hrs by MTT assay; details: Homo sapiens, KB-C2, 68 h; method in brief: as §1
[3] = Cytotoxicity against KB-3-1 cells after 68 hrs by MTT assay; details: Homo sapiens, KB 3-1, 68 h; method in brief: as §1
[4] = system: KB 3-1; test: Reversal of P-gp-mediated multidrug resistance to Cytotoxicity of colchicine against human KB-3-1 cells at 5 uM after 68 hrs by MTT assay; details: KB 3-1, 68 h
Method in brief: (§2)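 KB-3-1 seeded at 4×10^4 cells/mL, KB-C2 at 7.5×10^4 cells/mL (KB-C2 kept in 2 μg/mL colchicine). MTT added for 4 h, DMSO solubilization, A570. IC50 by the Bliss method. Fold-resistance = IC50 / colchicine IC50 in KB-3-1. Mean ± SD, three independent experiments in triplicate.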

[5] = Reversal of P-gp-mediated multidrug resistance to Cytotoxicity of colchicine against human KB-C2 cells at 5 uM after 68 hrs by MTT assay; details: KB-C2, 68 h; method in brief: as §2
[6] = Cytotoxicity against KB-CV60 cells expressing MRP1 after 68 hrs by MTT assay; details: Homo sapiens, KB-CV60, 68 h; method in brief: as §1

## CC1=CCC2C(CC[C@@]2(C)O)C(C)(C)C1CC[C@@H]1[C@@]2(C)CCC(=O)C(C)(C)O[C@@H]2CC[C@]1(C)O (stereo partly drawn) [SIPHOLENONE A]
[1]
  IC50: > 50 µM
[2]
  IC50: > 50 µM
[3]
  IC50: > 50 µM
[4]
  IC50: 0.0052 µM
[5]
  IC50: 0.93 µM
[6]
  IC50: > 50 µM

## CC1(C)O[C@@H]2CC[C@](C)(O)[C@H](CCC3C(C=O)=CCC4C(CC[C@@]4(C)O)C3(C)C)[C@@]2(C)CCC1=O (stereo partly drawn)
[1]
  IC50: > 50 µM
[2]
  IC50: > 50 µM
[3]
  IC50: > 50 µM
[4]
  IC50: 0.0056 µM
[5]
  IC50: 6.32 µM
[6]
  IC50: > 50 µM

## CC1(C)C(CC[C@@H]2[C@@]3(C)CC[C@@H](O)C(C)(C)O[C@@H]3CC[C@]2(C)O)C(CO)=CCC2C1CC[C@@]2(C)O (stereo partly drawn) [28-HYDROXYSIPHOLENOL A]
[1]
  IC50: > 50 µM
[2]
  IC50: > 50 µM
[3]
  IC50: > 50 µM
[4]
  IC50: 0.0059 µM
[5]
  IC50: 5.07 µM
[6]
  IC50: > 50 µM

## CC1=C(CC[C@@H]2[C@@]3(C)CC[C@@H](O)C(C)(C)O[C@@H]3CC[C@]2(C)O)[C@](C)(C/C=C/C(C)(C)O)[C@H](O)CC1 [SIPHONELLINOL C]
[1]
  IC50: > 50 µM
[2]
  IC50: > 50 µM
[3]
  IC50: > 50 µM
[4]
  IC50: 0.0078 µM
[5]
  IC50: 1.48 µM
[6]
  IC50: > 50 µM

## CC1(C)O[C@@H]2CC[C@](C)(O)[C@H](CCC3C(CO)=CCC4C(CC[C@@]4(C)O)C3(C)C)[C@@]2(C)CCC1=O (stereo partly drawn)
[1]
  IC50: > 50 µM
[2]
  IC50: > 50 µM
[3]
  IC50: > 50 µM
[4]
  IC50: 0.0063 µM
[5]
  IC50: 6 µM
[6]
  IC50: > 50 µM

## CC1(C)O[C@@H]2CC[C@](C)(O)[C@H](CC[C@@]34O[C@]3(C)[C@H](O)CC3C(CC[C@@]3(C)O)C4(C)C)[C@@]2(C)CC[C@H]1O (stereo partly drawn) [SIPHOLENOL I]
[1]
  IC50: > 50 µM
[2]
  IC50: > 50 µM
[3]
  IC50: > 50 µM
[4]
  IC50: 0.0086 µM
[5]
  IC50: 2.87 µM
[6]
  IC50: > 50 µM

## CC1(C)C(CC[C@@H]2[C@@]3(C)CC[C@@H](O)C(C)(C)O[C@@H]3CC[C@]2(C)O)C(C=O)=CCC2C1CC[C@@]2(C)O (stereo partly drawn)
[1]
  IC50: > 50 µM
[2]
  IC50: > 50 µM
[3]
  IC50: > 50 µM
[4]
  IC50: 0.005 µM
[5]
  IC50: 2.85 µM
[6]
  IC50: > 50 µM

## CC1=CCC2C(CC[C@@]2(C)O)C(C)(C)C1CC[C@@H]1[C@@]2(C)CC[C@@H](O)C(C)(C)O[C@@H]2CC[C@]1(C)O (stereo partly drawn) [SIPHOLENOL A]
[1]
  IC50: > 50 µM
[2]
  IC50: > 50 µM
[3]
  IC50: > 50 µM
[4]
  IC50: 0.005 µM
[5]
  IC50: 0.21 µM
[6]
  IC50: > 50 µM
